Consider seven compounds from ChEMBL document CHEMBL3813618, “Polyhalogenated Indoles from the Red Alga Rhodophyllis membranacea: The First Isolation of Bromo-Chloro-Iodo Secondary Metabolites” (J Nat Prod, 2016).

The subject of one experiment is Saccharomyces cerevisiae. Put plainly: Antifungal activity against Saccharomyces cerevisiae BY4741 assessed as growth inhibition. Format: functional. A digest of the protocol: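 Wild-type strain BY4741 grown in liquid synthetic complete medium with compound; cell density read at A600. Concentration giving 50% growth inhibition determined relative to untreated controls.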

Experiment [1] in a line: Cytotoxicity against human HL60 cells assessed as cell growth inhibition after 48 hrs by MTT assay. Format: functional, cell-based. The note with it: HL-60, 48 h. The procedure, abridged: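 Cell proliferation MTT assay, 48 h exposure of HL-60 promyelocytic leukemia cells to compound at various concentrations; dose-response generated relative to untreated HL-60 control cells. n = 1 or 2 independent experiments, duplicate wells per experiment.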

Where only a bound is given, the exact number is not on record here.

In the case of `Clc1[nH]c2c(Br)ccc(Br)c2c1Cl`, the results for the IC50 (with Saccharomyces cerevisiae; in experiment [1]) were 23 µM and 28 µM, respectively. The like results for `Clc1[nH]c2c(Br)c(Br)ccc2c1Cl` were, in that order, 63 µM and 61 µM.

As to `Clc1[nH]c2c(Br)c(I)ccc2c1Cl`, the results for the IC50 (with Saccharomyces cerevisiae; in experiment [1]) were 39 µM and 49 µM, respectively. The corresponding values for `Brc1ccc2c(Br)c(Br)[nH]c2c1Br` are 69 µM and 38 µM. For `O=C1Nc2cccc(Cl)c2C1=O`, the IC50 in the experiment on Saccharomyces cerevisiae is greater than 61 µM. Consider `Clc1c(Br)[nH]c2c(Br)c(Br)ccc12`, for which the IC50 with Saccharomyces cerevisiae is greater than 83 µM; in experiment [1], 78 µM. The like results for `CC(=O)CC1(O)C(=O)Nc2cccc(Cl)c21` (stereo not drawn) were, in that order, greater than 49 µM and 61 µM.
